What is called GI50 is the concentration at which growth is held to half of that of the control. Read a low GI50 as greater sensitivity of the cells. A word on the IC50: it is the concentration at which inhibition is half-maximal.

Assay [1] can be described thus: Growth inhibition in the NCI 60 cell panel. It is filed as functional. The conditions noted are these: Homo sapiens.
The nature of assay [2]: Selectivity index (GI50/Telomerase IC50).
Assay [3] deals with Telomerase reverse transcriptase (Homo sapiens, UniProt O14746). The assay is described as follows: Inhibition of telomerase activity using TRAP assay. The method, boiled down: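 Telomerase came from lysates of exponentially growing A2780 cells (CHAPS buffer, 30 min on ice, 0.1 mM AEBSF), using 40 ng protein. TS primer was extended in TRAP buffer (pH 8.3, 68 mM KCl) with 50 μM dNTPs and [α-³²P]dCTP, compound at various final concentrations, for 20 min at 25 °C. After 85 °C inactivation, the CX primer was added with Taq for 31 PCR cycles. Products were read by phosphoimaging or scintillation counting.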
Telomerase reverse transcriptase, sequence (O14746 whole entry): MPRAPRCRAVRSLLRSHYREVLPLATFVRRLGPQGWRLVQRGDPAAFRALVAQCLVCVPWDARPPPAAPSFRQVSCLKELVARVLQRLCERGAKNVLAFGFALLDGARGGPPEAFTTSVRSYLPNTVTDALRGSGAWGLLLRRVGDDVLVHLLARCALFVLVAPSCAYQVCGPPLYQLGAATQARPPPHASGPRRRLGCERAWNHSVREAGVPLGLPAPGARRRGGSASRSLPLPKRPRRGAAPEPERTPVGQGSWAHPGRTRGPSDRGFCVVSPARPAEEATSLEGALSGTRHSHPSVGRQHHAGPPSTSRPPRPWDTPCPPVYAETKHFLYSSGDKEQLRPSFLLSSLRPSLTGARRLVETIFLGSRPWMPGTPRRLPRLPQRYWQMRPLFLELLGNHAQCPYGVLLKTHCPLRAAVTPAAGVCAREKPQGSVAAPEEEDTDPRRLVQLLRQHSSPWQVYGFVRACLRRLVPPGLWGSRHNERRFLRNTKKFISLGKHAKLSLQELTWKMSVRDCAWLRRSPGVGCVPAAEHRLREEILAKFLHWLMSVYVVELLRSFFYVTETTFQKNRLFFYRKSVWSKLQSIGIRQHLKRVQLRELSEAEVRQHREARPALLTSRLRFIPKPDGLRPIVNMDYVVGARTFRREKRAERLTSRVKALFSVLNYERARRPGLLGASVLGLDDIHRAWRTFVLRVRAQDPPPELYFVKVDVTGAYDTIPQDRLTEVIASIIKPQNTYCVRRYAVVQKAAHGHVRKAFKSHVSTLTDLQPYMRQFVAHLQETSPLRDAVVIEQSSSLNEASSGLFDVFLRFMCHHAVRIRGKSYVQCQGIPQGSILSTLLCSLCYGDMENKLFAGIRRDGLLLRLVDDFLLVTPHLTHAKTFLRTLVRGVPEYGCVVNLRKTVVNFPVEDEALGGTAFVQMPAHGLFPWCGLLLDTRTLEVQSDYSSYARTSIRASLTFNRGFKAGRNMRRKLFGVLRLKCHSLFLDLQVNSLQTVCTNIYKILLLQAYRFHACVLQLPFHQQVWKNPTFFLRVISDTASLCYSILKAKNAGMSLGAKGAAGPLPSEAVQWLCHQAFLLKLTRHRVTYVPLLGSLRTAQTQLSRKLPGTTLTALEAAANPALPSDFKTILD

`Cc1cc2c3c([n+](C)c4ccc(Cl)cc4c3c1)-c1cc(Cl)ccc1N2C` returned a GI50 in assay [1] of 4170 nM. The compound also registered an SI in assay [2] of 17. Further, the IC50 in assay [3] was 250 nM.
Compound `CN1c2ccccc2-c2c3c1cccc3c1ccccc1[n+]2C` displayed an IC50 in assay [3] of 380 nM.
In turn, `c1ccc2c(c1)Nc1cccc3cc4[n+](c-2c13)CCC4` showed a GI50 in assay [1] of 90 nM.
The compound `Cc1ccc2c(c1)-c1c3c(cc(C)cc3c3cc(C)ccc3[n+]1C)N2C` displayed a GI50 in assay [1] of 410 nM. Further, in assay [2], the SI is 1.8. The same compound came in with an IC50 in assay [3] of 250 nM.
`CCN1c2ccccc2-c2c3c1cc(C)cc3c1ccccc1[n+]2CC` returned a GI50 in assay [1] of 1100 nM. Also, the SI in assay [2] is 0.5. In assay [3], the IC50 was found to be 2000 nM.
On the same counts, the results for `Cc1cc2c3c([n+](C)c4ccc(F)cc4c3c1)-c1cc(F)ccc1N2C` are 13200 nM, 40 and 330 nM.
On the same counts, the results for `Cc1cc2c3c([n+](C)c4ccccc4c3c1)-c1ccccc1N2C` are 1290 nM, 1.7 and 760 nM.

Source of the values: ChEMBL document CHEMBL1135702, “Antitumor polycyclic acridines. 8.(1) Synthesis and telomerase-inhibitory activity of methylated pentacyclic acridinium salts” (J Med Chem, 2002).
